In ChEMBL document CHEMBL3817776, “Discovery and Structure-Activity Relationships of the Neoseptins: A New Class of Toll-like Receptor-4 (TLR4) Agonists” (J Med Chem, 2016) one finds Activity data, which are given here for 54 compounds.

The structures appear in SMILES notation. Calls of active or inactive are those of the source. The rule behind the calls is not given here.

The target in the assay is T1, Toll-like receptor 4 (Mus musculus) (UniProt Q9QUK6).
T1 sequence (whole entry): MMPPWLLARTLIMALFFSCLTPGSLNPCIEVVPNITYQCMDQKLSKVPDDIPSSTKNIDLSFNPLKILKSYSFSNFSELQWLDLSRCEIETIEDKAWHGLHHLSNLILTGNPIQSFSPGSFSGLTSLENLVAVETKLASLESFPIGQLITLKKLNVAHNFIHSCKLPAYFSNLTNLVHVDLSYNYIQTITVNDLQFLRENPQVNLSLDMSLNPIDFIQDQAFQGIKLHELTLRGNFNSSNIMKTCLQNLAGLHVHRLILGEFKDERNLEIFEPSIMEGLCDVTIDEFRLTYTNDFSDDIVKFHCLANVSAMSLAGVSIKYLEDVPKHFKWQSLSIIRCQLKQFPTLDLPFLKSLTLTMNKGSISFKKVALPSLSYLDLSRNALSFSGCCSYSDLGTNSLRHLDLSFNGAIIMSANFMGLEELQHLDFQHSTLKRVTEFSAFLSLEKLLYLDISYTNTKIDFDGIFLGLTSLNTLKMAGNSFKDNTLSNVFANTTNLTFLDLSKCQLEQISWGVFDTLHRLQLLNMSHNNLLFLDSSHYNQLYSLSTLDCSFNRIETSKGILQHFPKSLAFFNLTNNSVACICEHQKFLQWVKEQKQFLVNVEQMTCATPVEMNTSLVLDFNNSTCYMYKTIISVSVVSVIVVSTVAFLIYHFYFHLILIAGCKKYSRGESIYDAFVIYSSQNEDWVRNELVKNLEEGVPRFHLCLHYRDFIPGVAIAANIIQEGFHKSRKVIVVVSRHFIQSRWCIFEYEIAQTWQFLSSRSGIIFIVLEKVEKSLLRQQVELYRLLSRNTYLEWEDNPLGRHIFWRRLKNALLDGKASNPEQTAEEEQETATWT
The assay can be described thus: Agonist activity at TLR4 in C57BL/6J mouse macrophages assessed as stimulation of TNFalpha release at 50 uM after 4 hrs by ELISA. The procedure, abridged: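 Peritoneal macrophages from wild-type C57BL/6J mice, collected by PBS lavage and cultured in DMEM/10% FBS at 37 °C, 5% CO2. Seeded at 1 × 10^5 cells/well and treated 4 h with compound in DMSO (0.5% final) beside ultra-pure LPS and DMSO controls. Supernatant TNF-α measured by ELISA; mean of triplicates.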
A general note: In an ELISA, binding on a coated surface is turned into a signal by an enzyme label.
On to `CC(C)(C)OC(=O)[C@H](CCc1ccccc1)NC(=S)c1ccc(N)c(CCc2ccc(O)cc2)c1`, for which the outcome was inactive.
Then `CC(C)C[C@H](N)C(=O)OC(C)(C)C`, with “Active”; and `CC(C)(C)OC(=O)[C@@H](N)Cc1ccccc1`, with “inactive”; and `CC(C)(C)OC(=O)[C@H](CCCCc1ccccc1)NC(=O)c1ccc(N)c(CCc2ccc(O)cc2)c1`, with “inactive”.
With `CC(C)(C)OC(=O)[C@H](CCc1ccccc1)NC(=O)c1ccc(N)c(OCCc2ccc(O)c(Cl)c2)c1`, the outcome was inactive.
As to `CC(C)(C)OC(=O)[C@H](CCc1ccccc1)NC(=O)c1ccc(N)c(-c2ccc(O)cc2)c1`, the outcome was inactive.
Turning to `CC(C)(C)OC(=O)[C@H](CCc1ccccc1)NC(=O)c1cc(N)cc(CCc2ccc(O)cc2)c1`, the result was Active.
Regarding `CCCCCCNC(=O)[C@H](CCc1ccccc1)NC(=O)c1ccc(N)c(CCc2ccc(O)cc2)c1`, the result was Active.
The entry for `CSCC[C@H](N)C(=O)OC(C)(C)C` is “inactive”.
On to `N[C@@H](Cc1ccccc1)C(=O)Nc1ccc(C(=O)N[C@@H](CCc2ccccc2)C(=O)O)cc1OCCc1ccc(O)cc1`, for which the result was Active.
Then `CC(C)(C)OC(=O)[C@H](CCc1ccccc1)NC(=O)c1ccc(N)c(Cc2ccc(O)cc2)c1`, with “inactive”; and `CC(C)(C)OC(=O)[C@H](CCc1ccc(Cl)cc1)NC(=O)c1ccc(N)c(CCc2ccc(O)cc2)c1`, with “inactive”; and `CC(C)(C)OC(=O)[C@H](CCc1ccccc1)NC(=O)c1cccc(CCc2ccc(O)cc2)c1`, with “inactive”.
As for `CC(C)(C)OC(=O)[C@H](CCc1ccccc1)NC(=O)c1ccc(N)c(C#Cc2ccc(O)cc2)c1`, the outcome was inactive.
On to `CCC(C)(C)OC(=O)[C@H](CCc1ccccc1)NC(=O)c1ccc(N)c(CCc2ccc(O)cc2)c1`, for which the result was Active.
The entry for `CNc1ccc(C(=O)N[C@@H](CCc2ccccc2)C(=O)OC(C)(C)C)cc1CCc1ccc(O)cc1` is “inactive”.
Turning to `CC(C)(C)NC(=O)[C@H](CCc1ccccc1)NC(=O)c1ccc(N)c(CCc2ccc(O)cc2)c1`, the result was inactive.
For the compound `CC(C)(C)OC(=O)[C@H](CCc1ccccc1)NC(=O)c1ccc(N)c(CCc2ccccc2)c1`, the result was inactive.
Then `N[C@@H](Cc1ccc2ccccc2c1)C(=O)Nc1ccc(C(=O)N[C@@H](CCc2ccccc2)C(=O)O)cc1OCCc1ccc(O)cc1`, with “Active”; and `CC(C)(C)OC(=O)[C@H](CCc1ccccc1)NC(=O)c1ccc(N)c(OCCCCc2ccc(O)cc2)c1`, with “inactive”; and `CC(C)(C)OC(=O)[C@H](CCc1ccccc1)NC(=O)c1ccc(N)c(OCCc2ccc(O)c(F)c2)c1`, with “inactive”.
Take `NC(=O)[C@H](CCc1ccccc1)NC(=O)c1ccc(N)c(CCc2ccc(O)cc2)c1`: the result was inactive.
Then `CC(C)[C@H](N)C(=O)OC(C)(C)C`, with “Active”.
The entry for `Nc1ccc(C(=O)N[C@@H](CCc2ccccc2)C(=O)OC23CC4CC(CC(C4)C2)C3)cc1CCc1ccc(O)cc1` is “inactive”; for `CC(C)(C)OC(=O)[C@H](CCc1ccccc1)NC(=O)c1cc(CCc2ccc(O)cc2)ccc1N` it is “inactive”; for `C#CCC(C)(C)OC(=O)[C@H](CCc1ccccc1)NC(=O)c1ccc(N)c(CCc2ccc(O)cc2)c1` it is “inactive”.
Then `CN(C)c1ccc(C(=O)N[C@@H](CCc2ccccc2)C(=O)OC(C)(C)C)cc1CCc1ccc(O)cc1`, with “inactive”; and `CC(C)OC(=O)[C@H](CCc1ccccc1)NC(=O)c1ccc(N)c(CCc2ccc(O)cc2)c1`, with “inactive”.
For the compound `CC(C)(C)OC(=O)[C@H](CCc1ccccc1)NC(=O)c1ccc(N)c(CCc2ccccc2O)c1`, the outcome was inactive.
Regarding `CCCCCCCCCNC(=O)[C@H](CCc1ccccc1)NC(=O)c1ccc(N)c(CCc2ccc(O)cc2)c1`, the outcome was inactive.
Then `CCCCCCCCNC(=O)[C@H](CCc1ccccc1)NC(=O)c1ccc(N)c(CCc2ccc(O)cc2)c1`, with “inactive”; and `CC(C)(C)OC(=O)[C@H](CCc1ccccc1)NC(=O)c1ccc(N)c(Sc2ccc(O)cc2)c1`, with “inactive”; and `Nc1ccc(C(=O)N[C@@H](CCc2ccccc2)C(=O)O)cc1OCCc1ccc(O)cc1`, with “inactive”.
Take `CC(C)(C)OC(=O)[C@H](CCc1ccccc1)NC(=O)c1ccc([N+](=O)[O-])c(OCCc2ccc(O)cc2)c1`: the result was inactive.
Consider `CC(C)(C)OC(=O)[C@H](CCc1ccccc1)NC(=O)c1ccc(N)c(OCCc2ccccc2)c1`, for which the result was inactive.
Then `COc1ccc(C[C@H](N)C(=O)Nc2ccc(C(=O)N[C@@H](CCc3ccccc3)C(=O)O)cc2OCCc2ccc(O)cc2)cc1`, with “Active”.
Then `CCCCCCCCCCNC(=O)[C@H](CCc1ccccc1)NC(=O)c1ccc(N)c(CCc2ccc(O)cc2)c1`, with “inactive”.
Regarding `CN(C(=O)c1ccc(N)c(CCc2ccc(O)cc2)c1)[C@@H](CCc1ccccc1)C(=O)OC(C)(C)C`, the outcome was inactive.
With `Nc1ccc(C(=O)N[C@@H](CCc2ccccc2)C(=O)O)cc1CCc1ccc(O)cc1`, the outcome was inactive.
`CC(C)(C)OC(=O)[C@H](CCc1ccc(F)cc1)NC(=O)c1ccc(N)c(CCc2ccc(O)cc2)c1`: the outcome was Active.
The entry for `CC(C)(C)OC(=O)[C@H](CCc1ccccc1)NC(=O)c1ccc(N)c(OCCc2cccc(O)c2)c1` is “Active”.
The entry for `CC(C)(C)OC(=O)[C@H](CCc1ccccc1)NC(=O)c1ccc(N)c(COc2ccc(O)cc2)c1` is “Active”; for `CC(C)(C)OC(=O)[C@H](CCc1ccccc1)NC(=O)c1ccc(N)c(CCc2cccc(O)c2)c1` it is “Active”; for `CC(C)(C)OC(=O)[C@H](CCc1ccc(N)cc1)NC(=O)c1ccc(N)c(CCc2ccc(O)cc2)c1` it is “inactive”.
Take `CC(C)(C)COC(=O)[C@H](CCc1ccccc1)NC(=O)c1ccc(N)c(CCc2ccc(O)cc2)c1`: the outcome was inactive.
Then `COc1ccc(CCc2cc(C(=O)N[C@@H](CCc3ccccc3)C(=O)OC(C)(C)C)ccc2N)cc1`, with “inactive”; and `CC(C)(C)OC(=O)[C@H](CCc1ccccc1)NC(=O)c1ccc(N)c(CCCc2ccc(O)cc2)c1`, with “Active”.
`CC(=O)Nc1ccc(C(=O)N[C@@H](CCc2ccccc2)C(=O)OC(C)(C)C)cc1CCc1ccc(O)cc1`: the result was inactive.
Then `CC(C)(C)OC(=O)[C@H](CCc1ccccc1)NC(=O)c1ccc(N)c(Nc2ccc(O)cc2)c1`, with “inactive”; and `CCCCCCCNC(=O)[C@H](CCc1ccccc1)NC(=O)c1ccc(N)c(CCc2ccc(O)cc2)c1`, with “inactive”; and `CC(C)(C)OC(=O)[C@H](CCc1ccccc1)NC(=O)c1cccc(OCCc2ccc(O)cc2)c1`, with “inactive”.
Turning to `CC(C)(C)OC(=O)[C@H](CCc1ccccc1)NCc1ccc(N)c(CCc2ccc(O)cc2)c1`, the result was inactive.
For the compound `CC[C@H](N)C(=O)OC(C)(C)C`, the outcome was Active.
The entry for `CC(C)(C)OC(=O)[C@H](CCc1ccccc1)NC(=O)c1ccc(N)c(OCCCc2ccc(O)cc2)c1` is “inactive”.
